Like-named read-outs stand apart in the source and are kept apart here. Blank lines part the entries; values can stand above or below the molecule they belong to.
Legend:
[1] = Chemical reaction of AcA with AcLys, adduct determined by HPLC-MS/MS; assay type: physicochemical
Outline: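 AcA was at 10 μM; the mixture was shaken at 600 rpm to mimic the microsomal incubation matrix and sampled over time. AcLys-AcA was measured by HPLC-ESI⁺-MS/MS. n = 3, mean ± standard deviation.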

[2] = Stability of AcLys-AcA in solvents; assay type: physicochemical
[3] = Cytotoxicity via cell viability using resazurin reduction in pRH; assay type: cell-based; settings: male, Wistar, rat, primary rat hepatocytes
[4] = test system: primary rat hepatocytes (pRH); experiment: Adduct formation; assay type: in vitro ADME; settings: for AcCys-AcA formation in cell supernatants / formation of AcLys-AcA in cell supernatants: pRH incubated with 2-MF (10–1000 μM) or AcA (0.1–5 μM), 1–48 h; for AcLys-AcA in cell supernatant compared to the negative control: pRH
Outline: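 Hepatocytes came from adult male Wistar rats (150–250 g) and were used only at ≥80% viability. Cells were seeded at 1 million cells/mL on collagen-coated dishes, allowed 3 h to attach, then PBS-washed. Incubation was at 37 °C, 5% CO₂ with test compound for 1, 6, 18, 24 or 48 h. Supernatants got 1 μM final AcLys-BDA internal standard, SPE cleanup, then UHPLC-ESI⁺-MS/MS (MRM m/z 269.2/164.2). Untreated negative control; n = 3–6.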

[5] = Chemical reaction of AcA with AcCys, adduct determined by HPLC-MS/MS; assay type: physicochemical; settings: AcA (1 μM) with AcCys (4 mM) in water, 37 °C
Outline: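 Mixture shaken at 600 rpm and sampled over incubation time. Adduct was detected by HPLC-ESI⁺-MS/MS on a Synergi Hydro-RP column with a formic acid/acetonitrile gradient, MRM quantifier m/z 241.9/112.9, and reported as peak area (AUC). n = 3, mean ± standard deviation.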

[6] = test system: rat liver microsomes (RLM); settings: ref Ravindranath and Boyd (1985) [9], cited from earlier work; for Km: RLM
pRH = experiment: GSH depletion in pRH after exposure to 2-MF; assay type: cell-based, rat; settings: data not shown
[7] = test system: rat liver microsomes (RLM); assay type: in vitro ADME; settings: RLM, untr.; II) low substrate concentrations (10 and 100 μM 2-MF); 10 min
Outline: (§1)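 Pooled liver microsomes (male Sprague–Dawley rat; mixed-gender human) at 1.0 mg protein/mL in 50 mM phosphate or Tris buffer with 3 mM MgCl₂ and 4 mM AcLys trap. Preincubated with 2-MF (10–750 μM) for 5 min at 37 °C, NADPH-started, 10 min. Stopped with cold MeCN containing 1 μM AcLys-BDA; AcLys-AcA by HPLC-MS/MS. Kinetics fitted biphasically; heat-inactivated and no-NADPH controls; n = 3–6.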

[8] = test system: human liver microsomes (HLM); assay type: in vitro ADME; settings: 10 min
Outline: as §1

CYP 2E1 [9] = biological target: CYP 2E1 (Homo sapiens, UniProt P05181); assay type: in vitro ADME; settings: Supersomes CYP 2E1, 100 and 500 μM 2-MF, 10, 30 or 60 min; negative control without NADPH
HepG2 cells = experiment: GSH depletion in HepG2 cells after exposure to 2-MF; assay type: cell-based; settings: data not shown
CYP 2E1 [10] = settings: ref Peterson et al. (2005) [32]; cited from earlier work
[11] = test system: rat liver microsomes (RLM); settings: pretr., ref Peterson et al. (2005) [32]; cited from earlier work
[12] = test system: human liver microsomes (HLM); settings: 50 μM furan, ref Gates et al. (2012) [30]; cited from earlier work
[13] = test system: rat liver microsomes (RLM); settings: untr., 50 μM furan, ref Gates et al. (2012) [30]; cited from earlier work
CYP 2E1 [14] = settings: cited from earlier work
[15] = 20 or 400 μM furan, ref Gates et al. (2012) [30]

Sequence of CYP 2E1 (Homo sapiens, UniProt P05181) (P05181 whole entry): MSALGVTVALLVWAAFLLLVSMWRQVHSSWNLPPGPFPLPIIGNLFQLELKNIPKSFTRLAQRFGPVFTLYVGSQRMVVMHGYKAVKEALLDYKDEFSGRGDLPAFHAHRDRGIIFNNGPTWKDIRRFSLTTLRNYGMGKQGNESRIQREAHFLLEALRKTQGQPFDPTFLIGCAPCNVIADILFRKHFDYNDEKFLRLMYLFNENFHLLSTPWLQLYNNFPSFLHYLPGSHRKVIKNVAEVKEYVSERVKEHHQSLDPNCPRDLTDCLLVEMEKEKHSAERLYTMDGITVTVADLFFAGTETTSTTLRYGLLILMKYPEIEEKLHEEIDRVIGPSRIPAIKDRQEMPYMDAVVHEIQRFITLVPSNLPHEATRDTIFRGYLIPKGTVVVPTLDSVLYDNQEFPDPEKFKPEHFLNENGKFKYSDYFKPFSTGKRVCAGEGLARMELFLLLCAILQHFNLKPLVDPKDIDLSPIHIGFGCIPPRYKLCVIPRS

- stability of adduct yield ([1]; reaction mixture of AcA with AcLys (4 mM) in K2HPO4 buffer pH 7.4, 37 °C): stable for up to 24 h
- stability (NMR) ([2]; in organic solvents): unstable
- stability of NMR and MS signals ([2]; in water): stable
SMILES: CC(=O)N[C@@H](CCCCN1C(=O)C=CC1C)C(=O)O (stereo partly drawn) [AcLys-AcA, L-2-Acetamido-6-(2-methyl-5-oxo-2,5-dihydro-1H-pyrrol-1-yl)hexanoic Acid]

- AcCys-AcA formation in cell supernatants [4]: No evidence of AcCys-AcA formation
- formation of AcLys-AcA in cell supernatants [4]: detected
- AcLys-AcA in cell supernatant compared to the negative control ([4]; 0.5 μM AcA, 48 h): differed significantly
- AcLys-AcA in cell supernatant compared to the negative control ([4]; 5 μM AcA, all time points (1–48 h)): highly significant increase
- time to completion of adduct formation ([1]; AcA (1; 10 μM) with AcLys (4 mM) in K2HPO4 buffer (50 mM, pH 7.4), 37 °C): < 1 min
- time to completion of adduct formation [5]: < 1 min
SMILES: CC(=O)C=CC=O [AcA, 3-acetylacrolein]
- EC50 at 24 h [3]: 8.5 ± 1.3 µM

SMILES: Cc1ccco1 [2-MF, 2-Methylfuran]
- vmax ([6]; RLM from untreated rats, Eadie-Hofstee): 0.53 μmol/2 mg microsomal protein/min
- Km ([6]; pretr. (phenobarbital)): 463 µM
- Km ([6]; untr., 2.5–20 mM total 2-MF): 1420 µM
- vmax ([6]; rats pretreated with phenobarbital): 0.81 μmol/2 mg microsomal protein/min
- EC50 at 24 h [3]: 551 ± 53.1 µM
- AcCys-AcA formation in cell supernatants [4]: No evidence of AcCys-AcA formation
- formation of AcLys-AcA in cell supernatants [4]: detected
- AcLys-AcA in cell supernatant compared to the negative control ([4]; 100 μM 2-MF, 1 h): significant increase
- depletion of GSH (pRH): no depletion of GSH
- vmax [7]: 0.09 μmol/(mg prot.·min)
- vmax ([8]; HLM; I) high substrate concentrations (250, 500, 750 μM 2-MF)): 0.88 μmol/(mg prot.·min)
- vmax ([8]; HLM; II) low substrate concentrations (10 and 100 μM 2-MF)): 0.12 μmol/(mg prot.·min)
- AcA formation compared to the negative control (CYP 2E1 [9]): significant formation of AcA
- depletion of GSH (HepG2 cells): no depletion of GSH

SMILES: c1ccoc1 [Furan]
- Ecat (CYP 2E1 [10]): 3.9e-1
- Km (CYP 2E1 [10]): 65.1 ± 16.4 µM
- kcat (CYP 2E1 [10]): 26 μmol/(μmol CYP·min)
- Km [11]: 18.5 ± 6.8 µM
- vmax [12]: 0.0013 μmol/(mg prot.·min)
- vmax [13]: 0.0016 μmol/(mg prot.·min)
- Km (CYP 2E1 [14]; [15]): 24 ± 13 µM
- kcat (CYP 2E1 [14]; [15]): 34 ± 4 μmol/(μmol CYP·min)
- vmax (CYP 2E1 [14]; 20 or 400 μM furan, ref [30]): 34 ± 4 pmol BDA/pmol CYP/min
- Ecat (CYP 2E1 [14]; ref Gates et al. (2012) [30]): 1.4
